sPLA2-III inh – Inhibits HGIII-sPLA2 liposome hydrolysis, primary screen. 370,000 compounds, 0.56% hits. AID 743126. Q9NZ20. QFRET BODIPY PC-A2 liposome hydrolysis, fluorescence. inhibition, % at 12.2 µM;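 active = inhibition above mean plus 3 SD of compounds lying within the high and low control bounds, cut at about 19% in these data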;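 also: 0% = median of test compound wells and 100% = no enzyme DMSO wells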
Rev-erbA mod – modulates human Rev-erb alpha binding to DNA; 370,000 compounds, 0.79% hits; Rev-erbα–FITC-DNA binding, fluorescence polarization, 90 min; activity, % at 10 µM;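 active = activity above about 14%, limit read from the data; passing the limit was not always enough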;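 also: 0% = DMSO wells with 35 nM protein and 100% = DMSO wells with 750 nM protein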
MsrA inh – inhibitors of bovine MsrA; inhibition, % at 15.5 µM; AID 651718; purified bovine MsrA, absorbance read-out; 360,000 compounds, 0.75% hits; in the data active = inhibition above about 4.5%;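 also: 0% = vehicle wells with enzyme and 100% = reference inhibitor wells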
ASAP1 inh – inhibitors of human ASAP1 ArfGAP activity | Q9ULH1 | ASAP1-stimulated ARF1 GTP hydrolysis, GDP FP detection | inhibition, % at 16.5 µM | 360,000 compounds, 0.19% hits | AID 624377; in the data active = inhibition above about 25%;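 also: 0% = vehicle with enzyme and substrate and 100% = no enzyme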
Target sequence (Q9ULH1 325-724 limits assumed): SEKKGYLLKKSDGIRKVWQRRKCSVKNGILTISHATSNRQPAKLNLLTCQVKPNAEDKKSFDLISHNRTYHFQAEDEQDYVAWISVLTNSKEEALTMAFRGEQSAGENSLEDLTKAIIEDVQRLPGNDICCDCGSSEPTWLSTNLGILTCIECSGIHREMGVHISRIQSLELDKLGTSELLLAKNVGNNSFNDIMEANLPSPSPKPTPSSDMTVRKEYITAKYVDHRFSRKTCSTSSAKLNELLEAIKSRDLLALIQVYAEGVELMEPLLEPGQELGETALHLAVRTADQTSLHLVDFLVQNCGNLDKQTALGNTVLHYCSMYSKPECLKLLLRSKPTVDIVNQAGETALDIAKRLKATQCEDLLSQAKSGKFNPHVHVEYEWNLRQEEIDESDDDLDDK
bovine MsrA act – bovine methionine sulfoxide reductase A activation | activation, % at 10.6 µM | purified bovine MsrA, absorbance read-out | 360,000 compounds, 0.3% hits; in the data active = activation above about 7.5%;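 also: 0% = vehicle and 100% = reference activator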
ARFGAP1 inhibitor – rat ARFGAP1 inhibition; Arfgap1-stimulated ARF1 GTP hydrolysis, GDP FP detection; inhibition, % at 16.5 µM; Q62848; 360,000 compounds, 0.26% hits;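 active = inhibition above a per-plate limit, mean inhibition of low control wells plus 3 SD, cut at about 25% in these data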;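 also: 0% = DMSO wells with enzyme and 100% = wells lacking Arfgap1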
Target sequence (Q62848 1-136 limits assumed): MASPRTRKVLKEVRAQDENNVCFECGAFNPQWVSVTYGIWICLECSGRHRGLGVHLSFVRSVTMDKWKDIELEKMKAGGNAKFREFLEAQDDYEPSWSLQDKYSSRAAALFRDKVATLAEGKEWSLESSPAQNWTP
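Replicates: Single well per compound | Assay system: Truncated rat Arfgap1 GAP domain | Control set: No-Arfgap1 wells (100%) versus DMSO full-reaction wells (0%) | Times: Enzyme reaction 120 min at 25 °C after 20 min preincubation | Reagent: Human ARF1(Δ1-17)-GTP substrate | Measured by: Tracer-displacement fluorescence polarization with EDTA stop, 620/688 nm | Measure: Percent inhibition of Arfgap1-stimulated GTP hydrolysis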
NR1D1 mod conf – confirmation of modulators of human Rev-erb alpha DNA binding; Rev-erb alpha FITC-DNA binding, fluorescence polarization, 90 min; activation, % at 25 µM; shares compounds with Rev-erbA mod; 3,000 compounds, 61% hits;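 active = activation at or above a set limit, or at least 3 SD above the negative control mean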;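 also: 0% = 35 nM protein with DMSO and 100% = 750 nM protein high control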
RORg counter – affects RORgamma DNA binding in a Rev-erb alpha counter-screen | shares compounds with Rev-erbA mod | 910 compounds, 8% hits | IC50, µM | purified RORgamma protein-FITC-DNA binding, fluorescence polarization | AID 1259320;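 active = Compounds whose fitted half-maximal concentration for disrupting protein-DNA binding is below 10 micromolar; the record names Rev-erb in its text, so the target is in doubt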
Starred values were filed as active, the others as inactive; i = inactive; / = no result given. An excerpt weighted towards active compounds, which were near 2.7% of everything screened.

SMILES | sPLA2-III inh | Rev-erbA mod | MsrA inh | ASAP1 inh | bovine MsrA act | ARFGAP1 inhibitor | NR1D1 mod conf | others
COc1ccc(Cn2cc(CN3[C@@H](CC(C)C)COc4cccc(F)c4S3(=O)=O)nn2)cc1 | -2.8 | 0.7 | / | / | / | / | /
CCc1nn(CC(=O)NCCCc2ccccc2)c(=O)c2cc3c(OC)cccc3n12 | 0.9 | 30.6* | -0.6 | -4.8 | -1.7 | 8.7 | 3.7
COC(=O)[C@]12C[C@H](CC(=O)NCc3cccs3)C(=O)N(Cc3ccco3)C1=C[C@H](C(C)C)O[C@@H]2C1CC1 | -2.2 | 1.1 | / | / | / | / | /
CC(N)c1csc(Nc2ccc(C(=O)NCCCO)cn2)n1 (stereo not drawn) | 7.6 | -10.0 | -0.6 | -0.6 | -3.4 | 10.5 | /
CCOC(=O)CC(=O)CSc1nc(-c2ccc3c(c2)OCO3)cc(C(F)(F)F)c1C#N | / | 110.3* | / | / | -0.6 | / | 84.5* | RORg counter=>40
CCCCCCCCN1C(=O)[C@@H](CC(=O)NCc2ccc(C)o2)C[C@@]2(C(=O)OC)C1=C[C@H](COCc1ccccc1)O[C@@H]2C | -14.5 | -1.4 | / | / | / | / | /
NC(=O)Cn1cc(/C=N\NS(=O)(=O)c2cccc([N+](=O)[O-])c2)c2ccccc21 | 6.3 | 3.6 | -0.3 | -8.3 | -4.9 | 1.7 | /
O=c1c2ccccc2sc2ccccc12 | -0.8 | 8.5 | -0.3 | -3.1 | -5.0 | -1.2 | /
C=CCN1C(=O)[C@H](CC(=O)N2CCN(C(=O)c3ccco3)CC2)[C@@]2(C(=O)OCC)CCCC=C12 | -2.5 | 4.4 | / | / | / | / | /
COc1ccc(C(C)(O)c2nc(-c3ccccc3OC)cs2)cc1 (stereo not drawn) | -18.2 | 0.5 | 0.1 | 11.6 | -4.7 | 12.8 | /
CN(C)CCNC(=O)c1cccc(-c2cnc3c(NC=O)cc(-c4cccc(F)c4)cn23)c1 | -19.2 | -1.6 | 0.2 | 9.7 | -0.9 | 4.0 | /
O=C(OCC(=O)N1CCN(C(=O)COC(=O)c2ccccc2NCCO)CC1)c1ccccc1NCCO | -4.2 | -13.2 | 2.0 | 4.8 | -1.7 | -2.0 | /
CCCCN1C(=O)/C(=C/C=C2\Oc3ccccc3N2CC)SC1=S | -3.7 | 15.5* | 1.1 | -10.2 | -4.8 | 14.4 | 62.3* | RORg counter=i
CC(C)N1CCCCC(NC(=O)c2ccc(F)cc2)C1=O (stereo not drawn) | 1.0 | 9.9 | / | / | / | / | /
C=C1C[C@@]23CCC4[C@@](C)(CCC[C@@]4(C)C(=O)O)C2CC[C@]1(O)C3 (stereo partly drawn) | 1.4 | 12.6* | -0.2 | -4.2 | -1.3 | 6.3 | 3.8
CC(OC(=O)[C@@H](NC(=O)OCc1ccccc1)C(C)C)C(=O)Nc1ccc(N2CCOCC2)cc1 (stereo partly drawn) | 8.6 | 5.2 | 0.7 | -1.5 | 0.2 | -8.4 | /
O=C(CSCC(=O)Nc1nc(-c2ccc3c(c2)OCO3)cs1)Nc1nccs1 | 9.4 | -3.0 | 1.8 | 9.2 | 7.1 | -3.9 | /
COc1ccc(/C=C/S(=O)(=O)NC2CCCC2)c(CNC(=O)OC(C)(C)C)c1 | -5.6 | 2.2 | / | / | / | / | /
CCCN1C(=O)/C(=C/C=C2\N(CC)c3ccccc3C2(C)C)SC1=S | 1.0 | 47.1* | 0.8 | 0.1 | -1.5 | -4.2 | 43.2*
O=C(Cc1ccccc1)Nc1nc(=O)c2ccccc2s1 | -2.5 | 31.7* | 1.0 | -9.5 | 0.3 | 11.8 | 17.7*
CN1CCS/C1=C\C=C1/SC(=S)N(CC(=O)O)C1=O | -182.1 | 292.6* | 0.5 | -8.2 | -5.9 | 1.3 | 172.8* | RORg counter=>40
CCc1ccc(NC(=O)c2sc3nc(C)nc(N4CCN(c5ccccn5)CC4)c3c2C)cc1 | 2.1 | 28.4* | 0.8 | 5.5 | -3.4 | 3.5 | 21.5*
CC(C)N1Cc2nnn(Cc3ccccc3)c2-c2ccccc2S1(=O)=O | 4.5 | -2.7 | / | / | / | / | /
NS(=O)(=O)c1ccc(NC(=O)/C=C/c2cccc(Cl)c2)cc1 | -25.4 | -4.6 | 0.7 | 7.4 | -3.2 | -8.2 | /
Cc1ccccc1C(=O)N(C)[C@H]1C[C@H]2c3[nH]c4c(-c5ccccc5)cccc4c3CCN2C(=O)[C@H]1[C@H](C)O | -17.1 | 13.0* | 1.4 | -5.8 | / | -2.0 | 2.3
O=C(Nc1ccc(F)cc1)C(c1ccccc1)N1CCN(c2ccncc2)CC1 (stereo not drawn) | -29.5 | 4.3 | -0.5 | 2.3 | / | -5.1 | /
